Screening data as filed in PubChem BioAssay.
Rows were chosen to be rich in hits. Some 5.7% of all compounds tested hit in one or more screens of this group.
Calb FLC: C. albicans growth modulation with fluconazole | AID 1979 | 300,000 compounds, 0.57% hits | growth inhibition, % (concentration not given with the values) | C. albicans CaCi-2 (fluconazole-resistant clinical isolate) + fluconazole, Alamar Blue growth, 48 h;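 active means growth inhibition above about 58% in most replicates, limit read from the data, passing the limit was not always enough; inconclusive means exactly half the replicates above a set limit; inactive means most replicates below a set limit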;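 further: all wells also contain fluconazole at 8 µg/ml as a sub-toxic cotreatment; 0% = median of DMSO wells and 100% = median of geldanamycin control wells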
T cruzi inh: blocks replication of Trypanosoma cruzi | AID 1885 | T. cruzi beta-gal in NIH3T3, luminescence, 90 h | inhibition, % (no concentration beside the values) | 300,000 compounds, 1.4% hits;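 active means mean inhibition across valid replicates above about 55%, limit read from the data; inconclusive means mean below that limit but half or more replicates reach it; inactive means mean below it, under half of replicates reach it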;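 further: signal also drops with host cell toxicity which is not excluded here; 0% = plate median of DMSO wells and 100% = zero luminescence signal; higher percent means less beta-gal luminescence so fewer parasites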
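compound dosing = single 50 nL compound addition per well in DMSO | material = NIH/3T3 host cells with β-galactosidase reporter T. cruzi | input = 5,000 host fibroblasts per well | timing = ≥90 h infection period, 3 h prior cell attachment | read-out basis = percent inhibition of parasite-derived β-gal signal | detection = GalScreen β-gal luminescence, detergent lysis, 60 min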
Mdm2 MdmX PPI: disrupts the human Mdm2-MdmX interaction | O15151+Q00987 | SaOS-2 split-luciferase Mdm2/MdmX complementation, luminescence | inhibition, % at 8 µM | 330,000 compounds, 3% hits | AID 485346;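 active means inhibition of at least 50% at 8 µM in the primary screen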
Target sequence (O15151 whole entry, looked up): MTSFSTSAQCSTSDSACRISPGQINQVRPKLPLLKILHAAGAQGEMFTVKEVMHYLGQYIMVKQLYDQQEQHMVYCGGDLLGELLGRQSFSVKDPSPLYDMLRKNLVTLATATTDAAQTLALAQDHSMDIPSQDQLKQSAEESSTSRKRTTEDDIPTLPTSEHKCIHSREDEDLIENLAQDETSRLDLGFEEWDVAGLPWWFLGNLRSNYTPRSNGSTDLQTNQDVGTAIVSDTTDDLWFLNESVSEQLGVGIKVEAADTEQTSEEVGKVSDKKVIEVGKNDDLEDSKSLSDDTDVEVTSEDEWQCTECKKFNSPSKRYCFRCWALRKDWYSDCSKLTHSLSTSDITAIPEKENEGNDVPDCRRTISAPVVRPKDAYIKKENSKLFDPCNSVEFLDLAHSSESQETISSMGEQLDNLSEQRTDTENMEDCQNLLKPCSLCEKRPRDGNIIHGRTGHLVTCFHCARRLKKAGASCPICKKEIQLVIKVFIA
Target sequence (Q00987 whole entry, looked up): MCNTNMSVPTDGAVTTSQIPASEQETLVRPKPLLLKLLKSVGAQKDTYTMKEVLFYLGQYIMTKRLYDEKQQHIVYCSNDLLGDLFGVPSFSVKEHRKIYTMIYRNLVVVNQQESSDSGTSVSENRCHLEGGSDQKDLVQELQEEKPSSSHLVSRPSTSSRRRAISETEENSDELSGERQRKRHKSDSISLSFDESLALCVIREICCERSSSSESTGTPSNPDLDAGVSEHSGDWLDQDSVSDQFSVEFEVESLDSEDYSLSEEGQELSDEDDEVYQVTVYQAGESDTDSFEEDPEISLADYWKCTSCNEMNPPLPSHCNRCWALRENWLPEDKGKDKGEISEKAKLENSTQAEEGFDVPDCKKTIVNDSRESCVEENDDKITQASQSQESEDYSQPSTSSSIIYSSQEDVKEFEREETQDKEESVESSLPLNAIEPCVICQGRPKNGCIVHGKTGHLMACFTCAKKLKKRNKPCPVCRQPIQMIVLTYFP
CSC inhib: blocks cancer stem cells; 300,000 compounds, 1.1% hits; AID 2717; inhibition, % at 7.5 µM; cancer stem cell-like cells viability, luminescence; in the data active means inhibition above about 75%; inconclusive means no clear call, values can overlap the other calls; tested in HMLE shEcad cells
SKKanGAS inh: blocks kanamycin growth of S. pyogenes SKKanGAS strain; BacTiter-Glo, 6 h; inhibition, % at 7.5 µM; 300,000 compounds, 1.3% hits;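 active means mean replicate score, as percent of positive control median, at least 50; inconclusive means mean below 50 but one replicate at or above 50; inactive means mean and every replicate below 50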;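 further: strain carries kanamycin resistance gene driven by streptokinase promoter and grows in 40 µg/ml kanamycin; loss of luminescence reflects streptokinase promoter inhibition or plain growth inhibition; 0% = median of DMSO wells and 100% = positive control at its reference dose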
Beta apoptosis: blocks beta cell apoptosis | protection from apoptosis, % (no concentration beside the values) | INS-1E cytokine-induced death, ATP luminescence, 48 h; percent of positive-control rescue, neutral wells zero | 300,000 compounds, 0.8% hits;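 active means Every replicate reaches about 75%, or at least half do and their mean reaches it too, limit read from the data; inconclusive means At least half of replicates reach the limit but their mean does not; inactive means Under half of replicates reach the limit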;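 further: 0% = cytokine-treated negative control wells and 100% = positive control rescue; higher means more ATP so stronger rescue from cytokine killing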
An asterisk follows results filed as active; ? = inconclusive; / = no result shown.

SMILES	Calb FLC	T cruzi inh	Mdm2 MdmX PPI	CSC inhib	SKKanGAS inh	Beta apoptosis
CC(C)CN(C(=O)c1ccc(-n2cncn2)c([N+](=O)[O-])c1)C1CCS(=O)(=O)C1 (stereo unspecified)	2	-6	26	-6	-4	-3
Cc1ccc(-c2csc3ncn(CC#N)c(=O)c23)cc1C	3	-2	5	6	52*	-2
O=C(CN1CCN(S(=O)(=O)c2ccc(Cl)c(Cl)c2)CC1)N1CCCC1	/	/	-8	/	/	-12
CN(CC(=O)Nc1ccc(Cl)c(C(F)(F)F)c1)C(=O)c1ccc2c(c1)NC(=O)CS2	/	/	20	/	/	5
S=C(Nc1ccc(Nc2ccccc2)cc1)Nc1ccccn1	-4	25	16	7	66*	86*
Cc1ccc(NC(=O)Cn2cc([N+](=O)[O-])nc2C)cc1C	-6	-11	26	-3	-1	-1
CC(C)c1ccc(OCC(=O)Nc2c3c(nn2C(C)(C)C)CS(=O)(=O)C3)cc1	-2	8	14	-1	-19	/
O=C(Cn1c(=O)cnc2ccccc21)Nc1cccc(S(=O)(=O)N2CCOCC2)c1	/	/	-19	5	/	0
O=S(=O)(NC(=NCc1ccccc1)c1ccccc1)c1ccccc1	-8	-10	3	1	-10	0
O=C(c1cc(-c2ccccc2Cl)nc2ccccc12)N1CCN(c2ccccc2O)CC1	-3	23	26	16	28	33
O=C(N/N=C/c1ccc(O)cc1)c1csc2ccccc12	114*	3	12	0	-2	-4
O=c1[nH]c(NCCO)nnc1Cc1ccccc1	-6	-11	-13	-9	0	-1
c1ccc(Nc2nc(NCC3CCCO3)c3ccccc3n2)cc1 (stereo unspecified)	?	93*	44	10	-6	31
Cc1ccc(S(=O)(=O)CC2CSc3nc4ccccc4n32)cc1 (stereo unspecified)	88*	-36	-19	6	3	92*
COc1ccc(/C=C2\SC(=S)N(CCC(=O)N3CCOCC3)C2=O)cc1	4	-2	49	14	0	-10
CCc1nn2c(=O)cc(CSCC(=O)Nc3ccccc3Cl)nc2s1	-4	-7	11	/	-1	/
O=C(Nc1ccc(F)cc1)N1CCN(C(=O)C2CCCO2)CC1 (stereo unspecified)	0	-12	14	-1	5	0
COc1ccc(NS(=O)(=O)c2cccc(C(=O)NNC(=O)CN3C(=O)NC(C)(C)C3=O)c2)cc1	8	-11	1	/	1	-3
C/C=C/c1ccc(OCC(O)CN(C)Cc2ccc(SC)cc2)c(OC)c1 (stereo unspecified)	-6	60*	24	8	-1	-4
O=[N+]([O-])c1nn(-c2ccccc2)[n+]([O-])c1N1CCN(c2ccccc2)CC1	-10	85*	-20	-26	1	-2
COc1cccc(-c2nn(C)c3sc(C(=O)Nc4ccc5c(c4)OCCO5)cc23)c1	5	36	48	40	59*	25
COc1ccc(-c2cc3ncnc(Cl)c3s2)cc1	12	-15	3	34	54*	4
O=C(NC(=S)Nc1ccc(N2CCOCC2)c(Cl)c1)c1cccs1	-4	8	0	-1	65*	0
Nc1ccc(N=Nc2ccccc2)c2cccnc12	35	28	-46	14	25	5
O=C(Cc1ccc(Cl)cc1)c1c[nH]c(C(=O)NCc2cccnc2)c1	-22	-8	6	13	-4	107*
COc1ccc(C2C(C(=O)c3cccs3)=C(O)C(=O)N2c2nncs2)cc1 (stereo unspecified)	116*	-14	7	-6	-8	-9
Cc1ccc2ccc3cccnc3c2n1	18	?	/	-10	43	86*
CCOc1ccc(CN2CCC(n3nccc3NC(=O)c3ccccc3OC)CC2)cc1	-5	62*	17	-5	14	7
Cc1ccc(S(=O)(=O)NCCS(=O)(=O)N2CCN(c3ccccc3)CC2)cc1	-3	9	-5	-6	-11	2
